Laboratory results reported in ChEMBL document CHEMBL4251591, “Primaquine hybrids as promising antimycobacterial and antimalarial agents” (Eur J Med Chem, 2018).
Converted amounts (≈) assume the structure as drawn.

What was measured:
Mycobacterium avium = assay: Antimycobacterial activity against Mycobacterium avium subsp. paratuberculosis CIT03 clinical isolate after 11 days by Alamar Blue assay; type: functional; conditions: CIT03, 264 h
L6 = assay: Cytotoxicity against rat L6 cells after 70 hrs by Alamar Blue-based assay; type: cell-based; conditions: L6, 70 h
How it was run: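 Rat skeletal myoblast L-6 cells, 4000 per well, in RPMI 1640 with 10% FBS and L-glutamine. Eleven 3-fold serial dilutions spanning 100 to 0.002 were tested for 70 h. Alamar Blue was then added for 2 h and fluorescence read at ex 536 / em 588 nm. IC50 came from linear regression of sigmoid curves, averaged over two replicate experiments, with podophyllotoxin as control.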

[1] = tested on: Mycobacterium tuberculosis; assay: Antimycobacterial activity against Mycobacterium tuberculosis H37Ra ATCC 25177 after 7 days by Alamar Blue assay; type: functional; conditions: H37Ra ATCC 25177, 168 h
How it was run: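 Log-phase culture washed and resuspended in supplemented Middlebrook 7H9GC broth, adjusted to McFarland No. 1, then diluted 1:20. Equal volumes of culture and DMSO-prepared compound dilutions were tested in duplicate for 7 days. 10% AlamarBlue was added, with 570/600 nm readings for background and after 24 h reincubation. Blue meant no growth, pink meant growth. MIC was the lowest concentration without visible growth.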

[2] = tested on: Mycobacterium avium complex sp.; assay: Antimycobacterial activity against Mycobacterium avium complex CIT19/06 clinical isolate after 5 days by Alamar Blue assay; type: functional; conditions: CIT19/06, 120 h
Plasmodium berghei = assay: Antimalarial activity against liver stage of firefly luciferase-expressing Plasmodium berghei infected in human HuH7 cells measured after 48 hrs post parasite addition by luciferase-based luminescence assay; type: functional, organism-based; conditions: Huh-7, 48 h
How it was run: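 HuH7 hepatoma cells seeded at 1.0 × 10^4 per well the day before infection. Drug-containing medium was added 1 h before 1.0 × 10^4 sporozoites, followed by centrifugation at 1800 × g for 5 min. Infection load was read by bioluminescence 48 h later, and host viability by CellTiter-Blue. IC50 came from nonlinear regression of normalized dose-response curves.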

Row | SMILES | MIC (Mycobacterium avium) [mg/L] | IC50 (L6) [mg/L] | MIC [1] [mg/L] | MIC [2] [mg/L] | IC50 (Plasmodium berghei) [µM]
1 | COc1cc(NC(C)CCCNC(=O)Nc2cccc(O)c2)c2ncccc2c1 (centres undefined) | 16 (≈ 40.6 µM) | 38 (≈ 96.3 µM) | 8 (≈ 20.3 µM) | 16 (≈ 40.6 µM) | 
2 | COc1cc(NC(C)CCCNC(=O)Nc2cccc(F)c2)c2ncccc2c1 (centres undefined) | 4 (≈ 10.1 µM) | 9.18 (≈ 23.2 µM) | 2 (≈ 5.04 µM) | 8 (≈ 20.2 µM) | 
3 | COc1cc(NC(C)CCCNC(=O)NNC(=O)Nc2ccc(O)cc2)c2ncccc2c1 (centres undefined) | 128 (≈ 283 µM) |  | 128 (≈ 283 µM) | 256 (≈ 566 µM) | 
4 | COc1cc(NC(C)CCCNC(=O)NNC(=O)Nc2cccc(C(F)(F)F)c2)c2ncccc2c1 (centres undefined) | 128 (≈ 254 µM) |  | 128 (≈ 254 µM) | 128 (≈ 254 µM) | 
5 | COc1cc(NC(C)CCCNC(=O)Nc2ccc(F)cc2)c2ncccc2c1 (centres undefined) | 16 (≈ 40.4 µM) | 9.3 (≈ 23.5 µM) | 8 (≈ 20.2 µM) | 16 (≈ 40.4 µM) | 
6 | COc1cc(NC(C)CCCNC(=O)Nc2ccc(Cl)cc2)c2ncccc2c1 (centres undefined) | 32 (≈ 77.5 µM) |  | 16 (≈ 38.7 µM) | 64 (≈ 155 µM) | 
7 | COc1cc(NC(C)CCCNC(=O)/C=C/c2cc(C(F)(F)F)cc(C(F)(F)F)c2)c2ncccc2c1 (centres undefined) | 16 (≈ 30.4 µM) |  | 16 (≈ 30.4 µM) | 64 (≈ 122 µM) | 2.39
8 | COc1cc(NC(C)CCCNC(=O)/C=C/c2ccc(OC)c(OC)c2)c2ncccc2c1 (centres undefined) | 128 (≈ 285 µM) | > 100 | 128 (≈ 285 µM) | 256 (≈ 569 µM) | 
9 | COc1cc(NC(C)CCCNC(=O)NNC(=O)NCCc2ccccc2)c2ncccc2c1 (centres undefined) | 128 (≈ 276 µM) |  | 128 (≈ 276 µM) | 256 (≈ 551 µM) | 
10 | COc1cc(NC(C)CCCNC(=O)/C(C)=C/c2ccccc2)c2ncccc2c1 (centres undefined) |  | > 100 |  |  | 0.724
11 | COc1cc(NC(C)CCCNC(=O)/C=C/c2cccc(C(F)(F)F)c2)c2ncccc2c1 (centres undefined) | 32 (≈ 69.9 µM) |  | 32 (≈ 69.9 µM) | 128 (≈ 280 µM) | 
12 | COc1cc(NC(C)CCCNC(=O)NNC(=O)NCc2ccccc2)c2ncccc2c1 (centres undefined) | 128 (≈ 284 µM) |  | 128 (≈ 284 µM) | 256 (≈ 568 µM) | 
13 | COc1cc(NC(C)CCCNC(=O)/C=C/c2ccc(C(F)(F)F)cc2)c2ncccc2c1 (centres undefined) | 64 (≈ 140 µM) |  | 32 (≈ 69.9 µM) | 128 (≈ 280 µM) | 
14 | COc1cc(NC(C)CCCNC(=O)/C=C/c2cc(OC)c(OC)c(OC)c2)c2ncccc2c1 (centres undefined) | 256 (≈ 534 µM) | > 100 | 256 (≈ 534 µM) | 256 (≈ 534 µM) | 
15 | COc1cc(NC(C)CCCNC(=O)/C=C/c2ccccc2F)c2ncccc2c1 (centres undefined) | 64 (≈ 157 µM) | 1.5 (≈ 3.68 µM) | 32 (≈ 78.5 µM) | 128 (≈ 314 µM) | 
16 | COc1cc(NC(C)CCCNC(=O)/C=C/c2ccc3c(c2)OCO3)c2ncccc2c1 (centres undefined) | 64 (≈ 148 µM) |  | 64 (≈ 148 µM) | 64 (≈ 148 µM) | 
17 | COc1cc(NC(C)CCCNC(=O)NNC(=O)NC(c2ccccc2)(c2ccccc2)c2ccccc2)c2ncccc2c1 (centres undefined) | 128 (≈ 212 µM) | > 65 | 128 (≈ 212 µM) | 128 (≈ 212 µM) | 
18 | COc1cc(NC(C)CCCNC(=O)NNC(=O)Nc2cccc(Br)c2)c2ncccc2c1 (centres undefined) | 128 (≈ 248 µM) | 20 (≈ 38.8 µM) | 128 (≈ 248 µM) | 256 (≈ 497 µM) | 0.182
19 | COc1cc(NC(C)CCCNC(=O)NC2CCCCC2)c2ncccc2c1 (centres undefined) | 16 (≈ 41.6 µM) |  | 16 (≈ 41.6 µM) | 32 (≈ 83.2 µM) | 
20 | COc1cc(NC(C)CCCNC(=O)NC2CCCC2)c2ncccc2c1 (centres undefined) | 16 (≈ 43.2 µM) |  | 16 (≈ 43.2 µM) | 32 (≈ 86.4 µM) | 
21 | COc1cc(NC(C)CCCNC(=O)NCc2ccncc2)c2ncccc2c1 (centres undefined) | 32 (≈ 81.3 µM) |  | 32 (≈ 81.3 µM) | 32 (≈ 81.3 µM) | 
22 | COc1cc(NC(C)CCCNC(=O)NCCO)c2ncccc2c1 (centres undefined) | 64 (≈ 185 µM) |  | 32 (≈ 92.4 µM) | 64 (≈ 185 µM) | 
23 | COc1cc(NC(C)CCCNC(=O)NCCCO)c2ncccc2c1 (centres undefined) | 64 (≈ 178 µM) |  | 64 (≈ 178 µM) | 64 (≈ 178 µM) | 
24 | O=C(O)c1cn(C2CC2)c2cc(N3CCNCC3)c(F)cc2c1=O [CIPROFLOXACIN] |  |  | 16 (≈ 48.3 µM) |  | 
25 | NNC(=O)c1ccncc1 [ISONIAZID] | > 256 |  | 5 (≈ 36.5 µM) | > 256 | 
26 | COc1cc([C@@H]2c3cc4c(cc3[C@H](O)[C@H]3COC(=O)[C@H]23)OCO4)cc(OC)c1OC [PODOFILOX] |  | 0.007 (≈ 0.0169 µM) |  |  | 
27 | COc1cc(NC(C)CCCN)c2ncccc2c1.O=P(O)(O)O.O=P(O)(O)O (centres undefined) [PRIMAQUINE PHOSPHATE] | 32 |  | 32 | 32 | 
28 | CO[C@H]1/C=C/O[C@@]2(C)Oc3c(C)c(O)c4c(O)c(c(/C=N/N5CCN(C)CC5)c(O)c4c3C2=O)NC(=O)/C(C)=C\C=C\[C@H](C)[C@H](O)[C@@H](C)[C@@H](O)[C@@H](C)[C@H](OC(C)=O)[C@@H]1C [RIFAMPIN] | 90 (≈ 109 µM) |  | 8 (≈ 9.72 µM) | 30 (≈ 36.5 µM) | 
